From ChEMBL document CHEMBL2346621, “Discovery of novel tricyclic indole derived inhibitors of HCV NS5B RNA dependent RNA polymerase” (Bioorg Med Chem, 2013)

Assays:
[1] = test system: Hepatitis C virus; experiment: Inhibition of HCV-1b Con-1 C-terminal His6x-tagged NS5B delta21 RNA dependent RNA polymerase expressed in Escherichia coli JM109 (DE3) assessed as [alpha-33P]CTP incorporation in RNA after 30 mins by scintillation counting analysis; parameters: species or system Hepatitis C virus subtype 1b; settings: Con1, JM 109, 0.5 h
[2] = Cytotoxicity against human hepatoma cells assessed as cell viability by MTS assay; type: cell-based
In short: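 Cellular toxicity was measured by MTS assay, with GAPDH also used as an internal control, and expressed as CC50.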

[3] = test system: Hepatitis C virus; experiment: Antiviral activity against Hepatitis C virus infected in human hepatoma cells assessed as reduction in replicon RNA level; type: functional, organism-based, Hepacivirus hominis
In short: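 Replicon-bearing hepatoma cells were used. EC50 is the concentration that reduces viral RNA levels by 50%.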

[4] = AUC (0 to 6 hrs) in rat at 10 mg/kg, po; type: ADME, organism-based; parameters: time < 6 hr, dose 10 mg/kg, route oral; settings: plasma
In short: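 Rapid rat assay: single oral 10 mg/kg dose in 0.4% HPMC. Plasma AUC integrated over 0–6 h after dosing (AUC0–6 h).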

Row | SMILES | IC50 [1] [nM] | EC50 [3] [nM] | AUC(0-t) at 6 h [4] [µM·h] | CC50 [2] [µM]
1 | O=C(NS(=O)(=O)C1CC1)c1c(-c2ccc[nH]c2=O)c2c3occc3ccc2n1Cc1cc(F)ccc1F | 16 | 50 | – | > 10
2 | Cc1coc2c1ccc1c2c(-c2ccc[nH]c2=O)c(C(=O)O)n1Cc1cc(F)ccc1F | 2900 | – | – | > 10
3 | CS(=O)(=O)NC(=O)c1c(-c2ccc[nH]c2=O)c2c3occc3ccc2n1Cc1cc(C(N)=O)ccc1F | 10 | 30 | – | > 10
4 | Cc1ccccc1Cn1c(C(=O)NS(C)(=O)=O)c(-c2ccc[nH]c2=O)c2c3occc3ccc21 | 10 | 50 | 1.2 | > 10
5 | O=C(O)c1c(-c2ccc[nH]c2=O)c2c3scnc3ccc2n1Cc1cc(F)ccc1F | 1700 | – | 104 | > 10
6 | CCc1coc2c1ccc1c2c(-c2ccc[nH]c2=O)c(C(=O)O)n1Cc1cc(F)ccc1F | > 5000 | – | – | > 10
7 | O=C(O)c1c(-c2ccc[nH]c2=O)c2c3occc3ccc2n1Cc1cc(F)ccc1F | 31 | 160 | 146 | > 10
8 | O=C(O)c1c(-c2ccc[nH]c2=O)c2c3ccoc3ccc2n1Cc1cc(F)ccc1F | 34 | 3100 | – | > 10
9 | CS(=O)(=O)NC(=O)c1c(-c2ccc[nH]c2=O)c2c3occc3ccc2n1Cc1ccc(F)cc1F | 31 | 80 | 2.4 | > 10
10 | O=C(O)c1c(-c2ccc[nH]c2=O)c2c3c(ccc2n1Cc1cc(F)ccc1F)CCC3 | 27 | 3500 | 104 | > 10
11 | Cc1cc2ccc3c(c(-c4ccc[nH]c4=O)c(C(=O)O)n3Cc3cc(F)ccc3F)c2o1 | 21 | 2000 | – | > 10
12 | O=C(NS(=O)(=O)Cc1ccccc1)c1c(-c2ccc[nH]c2=O)c2cc(Cl)ccc2n1Cc1cc(F)ccc1F | 10 | 1000 | – | –

Compounds with a lower IC50 [1], results first:

Row | IC50 [1] [nM] | EC50 [3] [nM] | AUC(0-t) at 6 h [4] [µM·h] | SMILES | CC50 [2] [µM]
13 | 7 | 2000 | – | O=C(O)c1c(-c2ccc[nH]c2=O)c2c3c(ccc2n1Cc1cc(F)ccc1F)OC(F)(F)O3 | > 10
14 | 8 | 50 | 1 | CC(C)S(=O)(=O)NC(=O)c1c(-c2ccc[nH]c2=O)c2c3occc3ccc2n1Cc1cc(F)ccc1F | > 10
15 | 9 | 50 | 11 | CS(=O)(=O)NC(=O)c1c(-c2ccc[nH]c2=O)c2c3occc3ccc2n1Cc1cc(F)ccc1F | > 10
16 | 7 | 120 | – | O=C(O)c1c(-c2ccc[nH]c2=O)c2c3occ(Cl)c3ccc2n1Cc1cc(F)ccc1F | > 10
17 | 8 | 100 | 9.5 | CS(=O)(=O)NC(=O)c1c(-c2ccc[nH]c2=O)c2c3occc3ccc2n1Cc1ccccc1F | > 10
18 | 9 | 700 | – | O=C(O)c1c(-c2ccc[nH]c2=O)c2c3ncsc3ccc2n1Cc1cc(F)ccc1F | > 10
19 | 6 | 110 | 0.7 | CCS(=O)(=O)NC(=O)c1c(-c2ccc[nH]c2=O)c2c3occc3ccc2n1Cc1cc(F)ccc1F | > 10
20 | 3 | 50 | – | CS(=O)(=O)NC(=O)c1c(-c2ccc[nH]c2=O)c2c3occc3ccc2n1Cc1ccccc1Cl | > 10
21 | 8 | 460 | 11 | O=C(O)c1c(-c2ccc[nH]c2=O)c2c3c(ccc2n1Cc1cc(F)ccc1F)CCO3 | > 10
22 | 6 | 60 | – | Cc1ccc(Cn2c(C(=O)NS(C)(=O)=O)c(-c3ccc[nH]c3=O)c3c4occc4ccc32)c(C)c1 | > 10
23 | 3 | 30 | 0.3 | Cc1cccc(Cn2c(C(=O)NS(C)(=O)=O)c(-c3ccc[nH]c3=O)c3c4occc4ccc32)c1F | > 10
